Source: PubChem (The Scripps Research Institute Molecular Screening Center)
A selection: hits, their analogues and other compounds. The true share with any hit is near 1.9%.
M4 ag – CHRM4 agonism in calcium assay; P08173; CHO-K1 hM4/Gqi5, Fluo-8 calcium fluorescence; vehicle 0%, full acetylcholine response 100%; activation, % at 3 µM; 0.14% of 360,000 active;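 active = activation above the run mean over all test wells plus 3 SD, cut at about 32% in these data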;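 note: peak over basal fluorescence ratio per well then scaled between controls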
Target sequence (P08173 whole entry, looked up): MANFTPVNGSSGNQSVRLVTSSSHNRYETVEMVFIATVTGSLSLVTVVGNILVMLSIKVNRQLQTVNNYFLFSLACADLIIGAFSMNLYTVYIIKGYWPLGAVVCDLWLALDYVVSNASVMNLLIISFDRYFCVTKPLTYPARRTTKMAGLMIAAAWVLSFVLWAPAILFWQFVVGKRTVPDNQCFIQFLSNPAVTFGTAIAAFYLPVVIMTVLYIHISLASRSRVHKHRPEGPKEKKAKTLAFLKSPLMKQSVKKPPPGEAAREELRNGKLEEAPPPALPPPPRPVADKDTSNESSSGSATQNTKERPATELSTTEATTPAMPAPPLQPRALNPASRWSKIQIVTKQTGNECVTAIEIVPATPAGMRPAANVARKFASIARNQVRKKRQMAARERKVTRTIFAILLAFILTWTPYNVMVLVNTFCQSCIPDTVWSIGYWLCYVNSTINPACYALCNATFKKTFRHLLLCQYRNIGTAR
M4 antag – blocks acetylcholine activation of human M4 receptor; CHO-hM4 cells, ACh EC80, Fluo-8 calcium fluorescence; inhibition, % at 3 µM; 0.73% of 360,000 active; AID 624125;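 active = inhibition above its plate's cutoff, the mean inhibition of sample wells plus 3 SD, cut at about 27% in these data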
CHRM5 agonist – CHRM5 agonism in calcium assay. P08912. CHO-K1 hM5 cells, Fluo-8 calcium fluorescence; 0% DMSO wells, 100% maximal acetylcholine response. activation, % at 3 µM. 0.19% of 360,000 active. AID 624037;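 active = activation above the run's mean over test compounds plus 3 SD, cut at about 23% in these data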;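 note: signal is peak over basal fluorescence ratio across the kinetic read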
M5 antag – antagonists of human muscarinic M5 receptor (CHRM5) | CHO-hM5 cells, Fluo-8 calcium fluorescence, ACh EC80 | inhibition, % at 3 µM | 0.59% of 360,000 active;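 active = inhibition above a per-plate cutoff, the mean of that plate's test compounds plus 3 SD, cut at about 27% in these data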
CHRM5 PAM – potentiates acetylcholine response at human M5 receptor | P08912 | CHO-K1 hM5, Fluo-8 calcium, ACh EC20 PAM; 0% = ACh EC20, 100% = ACh EC100 | activation, % at 3 µM | 0.3% of 360,000 active;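 active = activation above the run cutoff, the mean activation of all test compounds plus 3 SD, cut at about 18% in these data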
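system = human M5 receptor in CHO-K1 cells | compound = one concentration, 3 µM final (nominal) | schedule = Post-acetylcholine fluorescence recording 140 s | signal = Fluo-8 calcium dye fluorescence, kinetic read | benchmarks = low control EC20 acetylcholine (0%), high control EC100 acetylcholine (100%) | repeats = singlicate, one well per test compound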
CHRM4 PAM – positive allosteric modulators of human muscarinic M4 receptor; P08173; CHO-K1 hM4/Gqi5, Fluo-8 calcium fluorescence, ACh EC20; 0% = ACh EC20, 100% = maximal ACh; activation, % at 3 µM; 0.4% of 360,000 active; AID 624126;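 active = activation above its plate's cutoff, the mean activation of sample wells plus 3 SD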
Of the large screens only hits and unclear results are named; the others gave an inactive call.

CC1CN=C(NC2CCCCC2C)S1 (stereo unspecified)	M4 antag 27
CCCCn1c(N)c(N(C)C(=O)c2cc3c(F)cccc3s2)c(=O)[nH]c1=O	none
OCC[C@H]1C[C@@H](O)[C@H](O)[C@@]2(CCCO2)O1	none
CCOC(=O)c1c(NC(=O)COc2cccc3c2CCN(CC)C3=O)sc2c1CCC2	CHRM4 PAM 22
CCn1nc(C(=O)N2CCN(Cc3nc4ccccc4s3)CC2)c2ccccc2c1=O	M4 antag 35
CCOC(=O)c1oc2ccc(CNCCO)c(Cl)c2c1C	none
O=C(Nc1cc(S(=O)(=O)N2CCCCC2)ccc1O)c1ccccc1NS(=O)(=O)c1ccc(F)cc1	none
CCCCN1C(=O)C(CC(=O)NC2CC2)CC(C(=O)N(CC)CC)=C1C (stereo unspecified)	none
CN(C(=O)CN1C(=O)/C(=C/c2ccc(F)cc2)SC1=S)C1CCS(=O)(=O)C1 (stereo unspecified)	none
COc1ccc(C2C(C(=O)NCc3ccco3)CCC(=O)N2c2ccc(OC)cc2)cc1 (stereo unspecified)	CHRM5 PAM 46.0
Clc1ccc(-c2nnc3c4ccccc4nc(N4CCOCC4)n23)cc1Cl	none
Cc1c(NC(=O)c2ccc(CC(C)C)o2)c(=O)n(-c2ccccc2)n1C	none
O=[N+]([O-])c1ccc(N2CCN(CC3CCCCC3)CC2)cc1	none
CCc1nc2ccc(C(=O)NCCC(C)C)cn2c1N(C)Cc1nccs1	none
CC(C)C[C@H](NC(=O)OC(C)(C)C)C(=O)N1CCC(C(=O)N[C@@H](Cc2c[nH]c3ccccc23)C(=O)O)CC1	none
C/C(=N\NC(=O)CC#N)C1COc2ccccc2O1 (stereo unspecified)	none
Nc1nc2ccccc2n1S(=O)(=O)c1ccc(Cl)cc1	M4 antag 52, M5 antag 40
Cc1sc2ncnc(N3CCC(C(=O)Nc4ccc(C#N)cc4)CC3)c2c1C	CHRM4 PAM 23.6
CN(c1ccccc1)S(=O)(=O)c1cccc(NC(=O)CSc2nnc(N)s2)c1	none
NCc1ccccc1CS(=O)(=O)N1CCOCC1	none
CCN(CC)S(=O)(=O)c1ccc(NC(=O)CNC2CCCCC2)cc1	none
CCn1cc(C=O)c2cc(S(=O)(=O)N3CCOCC3)ccc21	M4 antag 26
CCN(CC)C1CCN(C(=O)c2cc(COc3cccc4cccnc34)on2)C1 (stereo unspecified)	M4 antag 38.3
O=C(/C=C/c1ccccc1)N1c2ccccc2Sc2ccc(C(F)(F)F)cc21	CHRM4 PAM 29
CN(C)CCC(Oc1ccccc1OCc1ccccc1)c1ccccc1 (stereo unspecified)	M5 antag 27.8
Nc1ncnc2c1ncn2C1CCCC1	none
C=C1SC(Nc2c(C)cccc2C)=NC12CCCCC2	M4 antag 29
CCOC(=O)/C(=N\Nc1ncnc2ccccc12)c1ccc(C)cc1	none
O=C(NC(=S)NCc1cccnc1)c1cc(Br)ccc1Cl	CHRM5 PAM 22
CC(=O)N1CCOC12CCN(Cc1ccccc1)CC2	none
Cc1ccccc1-c1cc(C(=O)NCC2CC2)nn1CC1CC(c2cccc([N+](=O)[O-])c2)=NO1 (stereo unspecified)	none
N#C/C(=C\c1ccccc1)C(=O)NNS(=O)(=O)c1ccc(Br)cc1	CHRM5 PAM 19
CC(Sc1ccsc1[N+](=O)[O-])C(=O)NCc1ccco1 (stereo unspecified)	CHRM4 PAM 23
CN1CCC(=NNC(=O)C(=O)Nc2cccc(Br)c2)CC1	M5 antag 32
COC(=O)/C=C1\S/C(=N/NC(=O)c2ccc(OC)cc2)NC1=O	M5 antag 30
O=C(c1c(F)cccc1F)N(Cc1ccccn1)C1CC1	CHRM4 PAM 18.1
COc1ccc(CN(C)C(=O)c2ccc(Oc3ccccc3)cc2)cc1F	none
CCC1(c2ccc(F)cc2)NC(=O)N(CC(=O)c2cc(C)n(C3CC3)c2C)C1=O (stereo unspecified)	CHRM5 agonist 25.4
Cc1c(-n2cc(C(=O)c3cc(F)ccc3O)cc(C#N)c2=O)c(=O)n(-c2ccccc2)n1C	none
c1ccc(CCNc2ccnc3cc4ccccc4cc23)cc1	M5 antag 36
CCOC(=O)C1CCN(Cc2cc(Cl)c3ccccc3c2O)CC1	M4 antag 29
O=P(O)(Cc1ccccc1)c1ccccc1	none
O=C(CCc1nnc2n(Cc3ccc(Cl)cc3)c(=O)c3ccccc3n12)NCCN1CCCC1	none
CCOC(=O)Cn1c(=N)n(CCOc2ccc(OC)cc2)c2ccccc21	none
Cc1nc2sccn2c(=O)c1S(=O)(=O)NCC1CCN(Cc2ccccc2Cl)CC1	M4 antag 34.3
CSc1nsc(SC)c1C(=O)NC(=O)Nc1cccnc1	CHRM5 PAM 22
COc1ccc(C(=O)OCC(=O)NC(=O)Nc2ccccc2F)c(OC)c1	CHRM4 PAM 21
CC1Cc2ccccc2N1C(=O)CN1CCCCC1 (stereo unspecified)	none
O=C1/C(=C/c2ccc(N3CCOCC3)o2)SC(=Nc2ccccc2)N1CCc1c[nH]c2ccccc12	M4 antag 42.2
COCCNC(=O)CN(C(=O)c1ccc(N2CCCC2)nc1)c1ccc(F)c(Cl)c1	CHRM5 PAM 22.0
O=C(NNC(=S)Nc1cccc(C(F)(F)F)c1)c1cccc(Cl)c1	M5 antag 45.7
Cc1cccnc1C(c1ccc(F)cc1)N(C)C(=O)C1CCN(CCOc2ccc(Cl)cc2Cl)CC1 (stereo unspecified)	none
COc1cccc(CN(C)C(=O)c2cccc(S(=O)(=O)Nc3cccc(C)c3)c2)c1OC	none
O=C(NCc1ccccn1)C(=O)N/N=C/c1ccccc1O	M4 antag 47
COc1ccc(NC(=O)CC2C(=O)N(CCc3ccccc3)C(=S)N2Cc2cccnc2)cc1 (stereo unspecified)	M4 antag 27
Cc1cccc(CN(C)C[C@@H]2OCc3cnnn3CCCC(=O)N([C@@H](C)CO)C[C@H]2C)c1	none
CCOc1ccccc1NC(=O)C1COc2ccccc2O1 (stereo unspecified)	none
OC(CNCCC1C=Nc2ccccc21)Cn1c2ccc(Cl)cc2c2cc(Cl)ccc21 (stereo unspecified)	M4 antag 37
O=C(c1cc(COc2ccc3ncccc3c2)on1)N1CCCCCC1	M5 antag 27.4
